Measured values reported in ChEMBL document CHEMBL1136958, “Design and optimization of renin inhibitors: Orally bioavailable alkyl amines” (Bioorg Med Chem Lett, 2009).
pIC50: −log10 of the molar value. Each block holds one molecule with its values, some of them ahead of it. Calls of active or inactive are those of the source. No cut-off for these calls is given here.

Columns and labels:
[1] = Cmax in rat at 10 mg/kg, po and 2 mg/kg, iv; type: ADME, organism-based; conditions: in vivo
Procedure, shortened: (§1)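 Rats dosed with the fumarate salt at 10 mg/kg by oral route and 2 mg/kg intravenously. Plasma concentrations measured over time, and PK parameters derived from them.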

[2] = Tmax in rat at 10 mg/kg, po and 2 mg/kg, iv; type: ADME, organism-based; conditions: in vivo; procedure, shortened: as §1
[3] = AUC (0 to t) in rat at 10 mg/kg, po and 2 mg/kg, iv; type: ADME, organism-based; conditions: plasma; procedure, shortened: as §1
[4] = AUC (infinity) in rat at 10 mg/kg, po and 2 mg/kg, iv; type: ADME, organism-based; conditions: plasma; procedure, shortened: as §1
[5] = Clearance in rat at 2 mg/kg, iv; type: ADME, organism-based; parameters: dose 2 mg/kg, route intravenous; conditions: in vivo; procedure, shortened: as §1
[6] = Oral bioavailability in rat at 10 mg/kg; type: ADME, organism-based; conditions: in vivo; procedure, shortened: as §1
Renin [7] = biological target: T1, Renin (Homo sapiens, UniProt P00797); assay: Inhibition of human recombinant renin
T1 sequence (P00797 whole entry): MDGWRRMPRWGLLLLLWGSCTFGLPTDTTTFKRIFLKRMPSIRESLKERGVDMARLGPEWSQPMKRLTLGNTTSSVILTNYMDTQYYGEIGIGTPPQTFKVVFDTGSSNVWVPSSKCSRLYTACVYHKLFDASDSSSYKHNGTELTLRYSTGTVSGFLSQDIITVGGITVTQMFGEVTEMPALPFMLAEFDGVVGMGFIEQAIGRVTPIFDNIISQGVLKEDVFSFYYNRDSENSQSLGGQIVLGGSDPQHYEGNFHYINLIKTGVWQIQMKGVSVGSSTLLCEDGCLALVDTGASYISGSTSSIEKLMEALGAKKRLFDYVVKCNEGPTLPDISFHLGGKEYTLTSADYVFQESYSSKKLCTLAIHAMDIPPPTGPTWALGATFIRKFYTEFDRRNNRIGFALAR

Renin [8] = biological target: T1, Renin; assay: Inhibition of human recombinant renin in presence of human plasma by competitive radioimmunoassay; type: cell-free
Rattus norvegicus = assay: Antihypertensive activity in double transgenic rat model assessed as reduction in blood pressure at 60 mg/kg, po administered on day 2 and day 3 after vehicle treatment on day 1; type: functional, organism-based; parameters: dose 60 mg/kg
Procedure, shortened: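 Telemetered double transgenic rats carrying human angiotensinogen and human renin genes (n = 4). Vehicle given on day 1 with blood pressure monitored over 24 h. Oral gavage at 60 mg/kg at t = 24 h and 48 h, with blood pressure followed continuously by telemetry.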

[9] = Half life in rat at 10 mg/kg, po and 2 mg/kg, iv; type: ADME, organism-based; conditions: in vivo; procedure, shortened: as §1
[10] = Volume of distribution at steady state in rat at 10 mg/kg, po and 2 mg/kg, iv; type: ADME, organism-based; conditions: in vivo, read-out: Vdss

Cmax [1]: 101 ng/mL
Tmax [2]: 2 h
AUC(0-t) [3]: 547 ng·h/mL
AUC(0-inf) [4]: 689 ng·h/mL
clearance [5]: 66 mL/min/kg
bioavailability [6]: 33.6%
Structure (SMILES): CNC[C@H](CC1CCCCC1)NC(=O)N1CCC[C@@H]([C@@](O)(CCCCOC)c2ccccc2)C1.O=C(O)/C=C/C(=O)O

pIC50 (Renin [7]): 8.05
pIC50 (Renin [8]): 6.55
Structure (SMILES): CCc1cccc([C@](O)(CCCCOC)[C@@H]2CCCN(C(=O)N[C@H](CNC)CC3CCCCC3)C2)c1

Structure (SMILES): CNC[C@H](CC1CCCCC1)NC(=O)N1CCC[C@@H]([C@@](O)(CCCCOC)c2cccc(Cl)c2)C1
Activity (Rattus norvegicus): Active

Cmax [1]: 28 ng/mL
Tmax [2]: 4.3 h
AUC(0-inf) [4]: 254 ng·h/mL
half-life [9]: 8 h
clearance [5]: 30 mL/min/kg
Vd [10]: 16 L/kg
bioavailability [6]: 5.5%
Structure (SMILES): CNC[C@H](CC1CCCCC1)NC(=O)N1CCC[C@@H]([C@@](O)(CCCCOC)c2cccc(Cl)c2F)C1.O=C(O)/C=C/C(=O)O

pIC50 (Renin [7]): 9.05
pIC50 (Renin [8]): 7.55
Structure (SMILES): CNC[C@H](CC1CCCCC1)NC(=O)N1CCC[C@@H]([C@@](O)(CCCCOC)c2cc(F)cc(Cl)c2)C1

pIC50 (Renin [7]): 8.15
pIC50 (Renin [8]): 7.19
Structure (SMILES): CNC[C@H](CC1CCCCC1)NC(=O)N1CCC[C@@H]([C@@](O)(CCCCOC)c2ccccc2)C1

Cmax [1]: 83 ng/mL
Tmax [2]: 2.7 h
AUC(0-t) [3]: 433 ng·h/mL
AUC(0-inf) [4]: 510 ng·h/mL
half-life [9]: 9.6 h
clearance [5]: 59 mL/min/kg
bioavailability [6]: 21.1%
Structure (SMILES): CNC[C@H](CC1CCCCC1)NC(=O)N1CCC[C@@H]([C@@](O)(CCCCOC)c2cccc(F)c2)C1.O=C(O)/C=C/C(=O)O

Structure (SMILES): COCCCOc1cc(C[C@@H](C[C@H](N)[C@@H](O)C[C@H](C(=O)NCC(C)(C)C(N)=O)C(C)C)C(C)C)ccc1OC.COCCCOc1cc(C[C@@H](C[C@H](N)[C@@H](O)C[C@H](C(=O)NCC(C)(C)C(N)=O)C(C)C)C(C)C)ccc1OC.O=C(O)/C=C/C(=O)O [ALISKIREN FUMARATE]
Cmax [1]: 4 ng/mL
Tmax [2]: 0.1 h
AUC(0-inf) [4]: 31 ng·h/mL
clearance [5]: 55 mL/min/kg
bioavailability [6]: 1.2%

pIC50 (Renin [7]): 8.40
Structure (SMILES): CCOCCCO[C@@H](c1cccc(Cl)c1)[C@@H]1CCCN(C(=O)N[C@H](CNC)CC2CCCCC2)C1

Cmax [1]: 135 ng/mL
Tmax [2]: 3 h
AUC(0-t) [3]: 745 ng·h/mL
AUC(0-inf) [4]: 833 ng·h/mL
half-life [9]: 8.7 h
clearance [5]: 79 mL/min/kg
Vd [10]: 55 L/kg
bioavailability [6]: 48.3%
Structure (SMILES): CCOCCCC[C@@](O)(c1ccccc1)[C@@H]1CCCN(C(=O)N[C@H](CNC)CC2CCCCC2)C1.O=C(O)/C=C/C(=O)O

pIC50 (Renin [7]): 7.80
pIC50 (Renin [8]): 6.79
Structure (SMILES): CCOCCCC[C@@](O)(c1ccccc1)[C@@H]1CCCN(C(=O)N[C@H](CNC)CC2CCCCC2)C1

pIC50 (Renin [7]): 8.60
pIC50 (Renin [8]): 7.17
Structure (SMILES): CNC[C@H](CC1CCCCC1)NC(=O)N1CCC[C@@H]([C@@](O)(CCCCOC)c2cccc(C)c2)C1

pIC50 (Renin [7]): 7.68
pIC50 (Renin [8]): 6.50
Structure (SMILES): CNC[C@H](CC1CCCCC1)NC(=O)N1CCC[C@@H]([C@@](O)(CCCCO)c2cccc(Cl)c2)C1

pIC50 (Renin [7]): 7.42
pIC50 (Renin [8]): 6.31
Structure (SMILES): CCOCCCC[C@@](O)(c1ccccc1)[C@@H]1CCCN(C(=O)N[C@H](CN)CC2CCCCC2)C1

pIC50 (Renin [7]): 7.89
pIC50 (Renin [8]): 7.06
Structure (SMILES): CNC[C@H](CC1CCCCC1)NC(=O)N1CCC[C@@H]([C@@](O)(CCCCOC)c2cccc(OC)c2)C1

pIC50 (Renin [7]): 7.24
Structure (SMILES): CNC[C@H](CC1CCCCC1)NC(=O)N1CCC[C@@H]([C@@H](OCCCOC)c2cccc(F)c2)C1

pIC50 (Renin [7]): 9.85
pIC50 (Renin [8]): 7.70
Structure (SMILES): CNC[C@H](CC1CCCCC1)NC(=O)N1CCC[C@@H]([C@@](O)(CCCCOC)c2cccc(F)c2F)C1

pIC50 (Renin [7]): 7.40
pIC50 (Renin [8]): 6.35
Structure (SMILES): CCOCCCO[C@@H](c1ccccc1)[C@@H]1CCCN(C(=O)N[C@H](CNC)CC2CCCCC2)C1

pIC50 (Renin [7]): 6.90
Structure (SMILES): CCOCCCO[C@@H](c1cccc(Cl)c1Cl)[C@@H]1CCCN(C(=O)N[C@H](CNC)CC2CCCCC2)C1

Cmax [1]: 28 ng/mL
Tmax [2]: 2.3 h
AUC(0-t) [3]: 221 ng·h/mL
AUC(0-inf) [4]: 192 ng·h/mL
half-life [9]: 5.1 h
clearance [5]: 46 mL/min/kg
Vd [10]: 56 L/kg
bioavailability [6]: 7.5%
Structure (SMILES): COCCCC[C@@](O)(c1ccccc1)[C@@H]1CCCN(C(=O)N[C@H](CN)CC2CCCCC2)C1.O=C(O)/C=C/C(=O)O

pIC50 (Renin [7]): 7.68
pIC50 (Renin [8]): 6.78
Structure (SMILES): COCCCC[C@@](O)(c1ccccc1)[C@@H]1CCCN(C(=O)N[C@H](CN)CC2CCCCC2)C1

pIC50 (Renin [7]): 7.43
pIC50 (Renin [8]): 7.07
Structure (SMILES): CNC[C@H](CC1CCCCC1)NC(=O)N1CCC[C@@H]([C@@](O)(CCCCOC)c2cccc(C#N)c2)C1
